# Assay results published in ChEMBL document CHEMBL1125100, “New quinolone antibacterial agents. Synthesis and biological activity of 7-(3,3- or 3,4-disubstituted-1-pyrrolidinyl)quinoline-3-carboxylic acids” (1990).
# What was measured:
# Format in all cases: functional
# Escherichia coli [1] = assay: Antibacterial activity was determined against Gram-negative Escherichia coli Vogel bacteria
# Outline: (§1)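 MICs, in micrograms per milliliter, were determined by standard microtitration (microdilution) techniques against each listed Gram-negative and Gram-positive strain.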
# Enterobacter cloacae = assay: Antibacterial activity was determined against Gram-negative Enterobacter cloacae HA2646 bacteria; outline: as §1
# Escherichia coli [2] = assay: Antibacterial activity was determined against Gram-negative Escherichia coli H560 bacteria; outline: as §1
# Escherichia coli [3] = assay: Protective dose against Escherichia coli H560 bacteria; details: read-out: PD50
# Outline: (§2)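 Acute lethal systemic infection model in female Charles River CD-1 mice. The value is the median protective dose (PD50, mg/kg), defined as the dose needed to protect 50% of mice from the lethal infection.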
# Escherichia coli [4] = assay: Gyrase-drug induced cleavage against Escherichia coli
# Outline: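 Compounds were tested for induction of DNA gyrase-mediated cleavage. The value is the minimum drug concentration giving linear DNA at an intensity matching that produced by oxolinic acid at 10 μg/mL.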
# Klebsiella pneumoniae = assay: Antibacterial activity was determined against Gram-negative Klebsiella pneumoniae MGH-2 bacteria; outline: as §1
# Providencia rettgeri = assay: Antibacterial activity was determined against Gram-negative Providencia rettgeri H1771 bacteria; outline: as §1
# Pseudomonas aeruginosa = assay: Antibacterial activity was determined against Gram-negative Pseudomonas aeruginosa UI-18 bacteria; outline: as §1
# Staphylococcus aureus [5] = assay: Antibacterial activity was determined against Gram-positive Staphylococcus aureus H228 bacteria; details: in the assay text read “Gram-positive” for “Gram-negative”; outline: as §1
# Staphylococcus aureus [6] = assay: Antibacterial activity was determined against Gram-positive Staphylococcus aureus UC-76 bacteria; details: in the assay text read “Gram-positive” for “Gram-negative”; outline: as §1
# Streptococcus pneumoniae [7] = assay: Protective dose against Streptococcus pneumoniae bacteria; details: read-out: PD50; outline: as §2
# Streptococcus pneumoniae [8] = assay: Antibacterial activity was determined against Gram-positive Streptococcus pneumoniae SV-1 bacteria; outline: as §1
# Streptococcus pyogenes [9] = assay: Antibacterial activity was determined against Gram-positive Streptococcus pyogenes C203 bacteria; outline: as §1
# Streptococcus pyogenes [10] = assay: Protective dose against Streptococcus pyogenes bacteria; details: read-out: PD50; outline: as §2
# Enterococcus faecalis = assay: Antibacterial activity was determined against Gram-positive Streptococcus faecalis MGH-2 bacteria; outline: as §1
# Streptococcus pneumoniae [11] = assay: Protective dose against Streptococcus pneumonia bacteria; details: read-out: PD50; outline: as §2
structure (smiles),measurement,setting,value
NCC1CN(c2c(F)cc3c(=O)c(C(=O)O)cn(C4CC4)c3c2F)CC1c1ccccc1 (stereo not drawn),MIC,Escherichia coli [1],0.1 mg/L
same,MIC,Enterobacter cloacae,0.2 mg/L
same,MIC,Escherichia coli [2],0.013 mg/L
same,ED50,Escherichia coli [3],27 mg/kg
same,MEC,Escherichia coli [4],2.62 µg/mL
same,MIC,Klebsiella pneumoniae,0.1 mg/L
same,MIC,Providencia rettgeri,0.4 mg/L
same,MIC,Pseudomonas aeruginosa,1.6 mg/L
same,MIC,Staphylococcus aureus [5],0.013 mg/L
same,MIC,Staphylococcus aureus [6],0.006 mg/L
same,ED50,Streptococcus pneumoniae [7],25 mg/kg
same,MIC,Streptococcus pneumoniae [8],0.006 mg/L
same,MIC,Streptococcus pyogenes [9],0.013 mg/L
same,ED50,Streptococcus pyogenes [10],11 mg/kg
same,MIC,Enterococcus faecalis,0.013 mg/L
CC1(N)CCN(c2c(F)cc3c(=O)c(C(=O)O)cn(C4CC4)c3c2F)C1 (stereo not drawn),MIC,Escherichia coli [1],0.2 mg/L
same,MIC,Enterobacter cloacae,0.2 mg/L
same,MIC,Escherichia coli [2],0.2 mg/L
same,MEC,Escherichia coli [4],0.8 µg/mL
same,MIC,Klebsiella pneumoniae,0.4 mg/L
same,MIC,Providencia rettgeri,0.8 mg/L
same,MIC,Pseudomonas aeruginosa,3.1 mg/L
same,MIC,Staphylococcus aureus [5],0.8 mg/L
same,MIC,Staphylococcus aureus [6],0.2 mg/L
same,MIC,Streptococcus pneumoniae [8],0.8 mg/L
same,MIC,Streptococcus pyogenes [9],0.8 mg/L
same,MIC,Enterococcus faecalis,1.6 mg/L
NC1CN(c2c(F)cc3c(=O)c(C(=O)O)cn(C4CC4)c3c2F)CC1c1ccccc1 (stereo not drawn),MIC,Escherichia coli [1],0.1 mg/L
same,MIC,Enterobacter cloacae,0.2 mg/L
same,MIC,Escherichia coli [2],0.025 mg/L
same,MEC,Escherichia coli [4],2.75 µg/mL
same,MIC,Klebsiella pneumoniae,0.2 mg/L
same,MIC,Providencia rettgeri,0.4 mg/L
same,MIC,Pseudomonas aeruginosa,1.6 mg/L
same,MIC,Staphylococcus aureus [5],0.05 mg/L
same,MIC,Staphylococcus aureus [6],0.025 mg/L
same,MIC,Streptococcus pneumoniae [8],0.1 mg/L
same,MIC,Streptococcus pyogenes [9],0.1 mg/L
same,MIC,Enterococcus faecalis,0.1 mg/L
NCC1(c2ccccc2)CCN(c2c(F)cc3c(=O)c(C(=O)O)cn(C4CC4)c3c2F)C1 (stereo not drawn),MIC,Escherichia coli [1],0.05 mg/L
same,MIC,Enterobacter cloacae,0.05 mg/L
same,MIC,Escherichia coli [2],0.013 mg/L
same,ED50,Escherichia coli [3],14 mg/kg
same,MEC,Escherichia coli [4],2.62 µg/mL
same,MIC,Klebsiella pneumoniae,0.1 mg/L
same,MIC,Providencia rettgeri,0.2 mg/L
same,MIC,Pseudomonas aeruginosa,0.8 mg/L
same,MIC,Staphylococcus aureus [5],0.025 mg/L
same,MIC,Staphylococcus aureus [6],0.013 mg/L
same,MIC,Streptococcus pneumoniae [8],0.013 mg/L
same,MIC,Streptococcus pyogenes [9],0.05 mg/L
same,ED50,Streptococcus pyogenes [10],21 mg/kg
same,MIC,Enterococcus faecalis,0.05 mg/L
NC1(c2ccccc2)CCN(c2c(F)cc3c(=O)c(C(=O)O)cn(C4CC4)c3c2F)C1 (stereo not drawn),MIC,Escherichia coli [1],0.025 mg/L
same,MIC,Enterobacter cloacae,0.006 mg/L
same,MIC,Escherichia coli [2],0.013 mg/L
same,ED50,Escherichia coli [3],12 mg/kg
same,MEC,Escherichia coli [4],0.55 µg/mL
same,MIC,Klebsiella pneumoniae,0.05 mg/L
same,MIC,Providencia rettgeri,0.05 mg/L
same,MIC,Pseudomonas aeruginosa,0.2 mg/L
same,MIC,Staphylococcus aureus [5],0.013 mg/L
same,MIC,Staphylococcus aureus [6],0.006 mg/L
same,MIC,Streptococcus pneumoniae [8],0.013 mg/L
same,MIC,Streptococcus pyogenes [9],0.05 mg/L
same,ED50,Streptococcus pyogenes [10],12 mg/kg
same,MIC,Enterococcus faecalis,0.05 mg/L
CN(C)CC1(c2ccccc2)CCN(c2c(F)cc3c(=O)c(C(=O)O)cn(C4CC4)c3c2F)C1 (stereo not drawn),MIC,Escherichia coli [1],0.05 mg/L
same,MIC,Enterobacter cloacae,0.05 mg/L
same,MIC,Escherichia coli [2],0.013 mg/L
same,ED50,Escherichia coli [3],50 mg/kg
same,MEC,Escherichia coli [4],2.62 µg/mL
same,MIC,Klebsiella pneumoniae,0.1 mg/L
same,MIC,Providencia rettgeri,0.1 mg/L
same,MIC,Pseudomonas aeruginosa,0.4 mg/L
same,MIC,Staphylococcus aureus [5],0.05 mg/L
same,MIC,Staphylococcus aureus [6],0.05 mg/L
same,MIC,Streptococcus pneumoniae [8],0.006 mg/L
same,MIC,Streptococcus pyogenes [9],0.025 mg/L
same,MIC,Enterococcus faecalis,0.05 mg/L
NCC1CCN(c2c(F)cc3c(=O)c(C(=O)O)cn(C4CC4)c3c2F)C1 (stereo not drawn),MIC,Escherichia coli [1],0.025 mg/L
same,MIC,Enterobacter cloacae,0.05 mg/L
same,MIC,Escherichia coli [2],0.006 mg/L
same,ED50,Escherichia coli [3],6 mg/kg
same,MEC,Escherichia coli [4],0.25 µg/mL
same,MIC,Klebsiella pneumoniae,0.05 mg/L
same,MIC,Providencia rettgeri,0.1 mg/L
same,MIC,Pseudomonas aeruginosa,0.2 mg/L
same,MIC,Staphylococcus aureus [5],0.025 mg/L
same,MIC,Staphylococcus aureus [6],0.003 mg/L
same,ED50,Streptococcus pneumoniae [11],10 mg/kg
same,MIC,Streptococcus pneumoniae [8],0.006 mg/L
same,MIC,Streptococcus pyogenes [9],0.013 mg/L
same,ED50,Streptococcus pyogenes [10],4 mg/kg
same,MIC,Enterococcus faecalis,0.025 mg/L
NC1CCN(c2c(F)cc3c(=O)c(C(=O)O)cn(C4CC4)c3c2F)C1 (stereo not drawn),MIC,Escherichia coli [1],0.013 mg/L
same,MIC,Enterobacter cloacae,0.025 mg/L
same,MIC,Escherichia coli [2],0.006 mg/L
same,ED50,Escherichia coli [3],1 mg/kg
same,MEC,Escherichia coli [4],0.1 µg/mL
same,MIC,Klebsiella pneumoniae,0.025 mg/L
same,MIC,Providencia rettgeri,0.05 mg/L
same,MIC,Pseudomonas aeruginosa,0.1 mg/L
same,MIC,Staphylococcus aureus [5],0.05 mg/L
same,MIC,Staphylococcus aureus [6],0.025 mg/L
same,ED50,Streptococcus pneumoniae [11],15 mg/kg
same,MIC,Streptococcus pneumoniae [8],0.05 mg/L
same,MIC,Streptococcus pyogenes [9],0.05 mg/L
same,ED50,Streptococcus pyogenes [10],7.5 mg/kg
same,MIC,Enterococcus faecalis,0.05 mg/L
CC1(CN)CCN(c2c(F)cc3c(=O)c(C(=O)O)cn(C4CC4)c3c2F)C1 (stereo not drawn),MIC,Escherichia coli [1],0.05 mg/L
same,MIC,Enterobacter cloacae,0.025 mg/L
same,MIC,Escherichia coli [2],0.013 mg/L
same,ED50,Escherichia coli [3],2.1 mg/kg
same,MEC,Escherichia coli [4],2.62 µg/mL
same,MIC,Klebsiella pneumoniae,0.1 mg/L
same,MIC,Providencia rettgeri,0.2 mg/L
same,MIC,Pseudomonas aeruginosa,0.4 mg/L
same,MIC,Staphylococcus aureus [5],0.013 mg/L
same,MIC,Staphylococcus aureus [6],0.003 mg/L
same,ED50,Streptococcus pneumoniae [11],5 mg/kg
same,MIC,Streptococcus pneumoniae [8],0.006 mg/L
same,MIC,Streptococcus pyogenes [9],0.025 mg/L
same,ED50,Streptococcus pyogenes [10],9 mg/kg
same,MIC,Enterococcus faecalis,0.013 mg/L
CCNCC1(c2ccccc2)CCN(c2c(F)cc3c(=O)c(C(=O)O)cn(C4CC4)c3c2F)C1 (stereo not drawn),MIC,Escherichia coli [1],0.4 mg/L
same,MIC,Enterobacter cloacae,0.8 mg/L
same,MIC,Escherichia coli [2],0.1 mg/L
same,ED50,Escherichia coli [3],37 mg/kg
same,MEC,Escherichia coli [4],2.62 µg/mL
same,MIC,Klebsiella pneumoniae,0.8 mg/L
same,MIC,Providencia rettgeri,1.6 mg/L
same,MIC,Pseudomonas aeruginosa,3.1 mg/L
same,MIC,Staphylococcus aureus [5],0.1 mg/L
same,MIC,Staphylococcus aureus [6],0.05 mg/L
same,MIC,Streptococcus pneumoniae [8],0.025 mg/L
same,MIC,Streptococcus pyogenes [9],0.1 mg/L
same,MIC,Enterococcus faecalis,0.2 mg/L
